The nature of one data set: tier 1 DMPK panel. The class given is in vitro ADME. To be noted: compared with 10b.
A further data set has as its target rat mGlu2 (Rattus norvegicus, UniProt P31421). The class given is cell-based. The essentials: (§1)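 Kinetic plate-based calcium fluorescence readout in cells expressing mGlu2 or mGlu3. For IC50, the test compound was titrated from 1 nM upward against an EC76 of glutamate at mGlu2 or an EC87 at mGlu3. For mechanism, the test compound was held at several fixed concentrations while glutamate was titrated from 1 nM upward, and shifts in the glutamate curve were assessed. Three independent experiments.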

Another data set concerns the target rat mGlu3 (Rattus norvegicus, UniProt P31422). The data set is classed as cell-based. The essentials:
as §1

The next data set addresses mGlu2 (Rattus norvegicus, UniProt P31421). The experiment in a line: mGlu family selectivity screen, fold-shift of glutamate response. The data set is classed as cell-based. The settings on record: 10 μM.
The target in a further data set is mGlu3 (Rattus norvegicus, UniProt P31422). The description is as above. The class given is cell-based. The settings on record: 10 μM.
Chain of mGlu3 (P31422 23-879): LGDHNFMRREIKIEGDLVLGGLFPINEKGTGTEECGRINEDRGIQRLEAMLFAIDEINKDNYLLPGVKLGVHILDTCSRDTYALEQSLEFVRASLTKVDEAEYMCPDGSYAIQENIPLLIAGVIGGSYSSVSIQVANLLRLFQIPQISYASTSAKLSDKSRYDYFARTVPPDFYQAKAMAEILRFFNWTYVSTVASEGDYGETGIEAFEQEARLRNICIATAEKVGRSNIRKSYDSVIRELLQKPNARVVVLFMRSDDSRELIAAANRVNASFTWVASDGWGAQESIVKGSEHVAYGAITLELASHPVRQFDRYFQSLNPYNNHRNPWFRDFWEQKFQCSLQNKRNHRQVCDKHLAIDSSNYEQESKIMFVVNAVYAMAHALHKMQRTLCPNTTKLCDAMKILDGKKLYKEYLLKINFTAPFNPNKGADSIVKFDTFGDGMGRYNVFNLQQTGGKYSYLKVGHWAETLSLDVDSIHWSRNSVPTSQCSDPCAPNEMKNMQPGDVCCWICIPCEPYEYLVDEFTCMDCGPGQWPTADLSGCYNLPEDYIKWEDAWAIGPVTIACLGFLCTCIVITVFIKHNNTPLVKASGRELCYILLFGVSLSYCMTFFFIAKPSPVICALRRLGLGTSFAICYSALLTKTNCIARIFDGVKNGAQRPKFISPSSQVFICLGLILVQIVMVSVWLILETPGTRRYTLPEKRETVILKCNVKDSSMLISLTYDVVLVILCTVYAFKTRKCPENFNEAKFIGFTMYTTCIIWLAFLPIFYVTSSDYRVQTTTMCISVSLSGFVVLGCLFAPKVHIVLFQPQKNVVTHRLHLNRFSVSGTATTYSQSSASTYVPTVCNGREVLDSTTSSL
The test system of another data set is the other mGlus. In words: mGlu family selectivity screen, fold-shift of glutamate response. The data set is classed as cell-based. The settings on record: 10 μM. The essentials: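 Fold-shift of glutamate-evoked signaling measured at group I and group III mGlu receptors. Group I receptors read out by calcium response; group III receptors read out by GIRK response.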

Data set [1] is described as follows: predicted hepatic clearance, rat. The data set is classed as in vitro ADME.
Data set [2] can be described thus: predicted hepatic clearance, human. The class given is in vitro ADME.
Setting [3] is: fixed concentrations against glutamate 1 nM – 30 μM.

Chain of rat mGlu3 (P31422 23-879): as above
Chain of rat mGlu2 (P31421 19-872): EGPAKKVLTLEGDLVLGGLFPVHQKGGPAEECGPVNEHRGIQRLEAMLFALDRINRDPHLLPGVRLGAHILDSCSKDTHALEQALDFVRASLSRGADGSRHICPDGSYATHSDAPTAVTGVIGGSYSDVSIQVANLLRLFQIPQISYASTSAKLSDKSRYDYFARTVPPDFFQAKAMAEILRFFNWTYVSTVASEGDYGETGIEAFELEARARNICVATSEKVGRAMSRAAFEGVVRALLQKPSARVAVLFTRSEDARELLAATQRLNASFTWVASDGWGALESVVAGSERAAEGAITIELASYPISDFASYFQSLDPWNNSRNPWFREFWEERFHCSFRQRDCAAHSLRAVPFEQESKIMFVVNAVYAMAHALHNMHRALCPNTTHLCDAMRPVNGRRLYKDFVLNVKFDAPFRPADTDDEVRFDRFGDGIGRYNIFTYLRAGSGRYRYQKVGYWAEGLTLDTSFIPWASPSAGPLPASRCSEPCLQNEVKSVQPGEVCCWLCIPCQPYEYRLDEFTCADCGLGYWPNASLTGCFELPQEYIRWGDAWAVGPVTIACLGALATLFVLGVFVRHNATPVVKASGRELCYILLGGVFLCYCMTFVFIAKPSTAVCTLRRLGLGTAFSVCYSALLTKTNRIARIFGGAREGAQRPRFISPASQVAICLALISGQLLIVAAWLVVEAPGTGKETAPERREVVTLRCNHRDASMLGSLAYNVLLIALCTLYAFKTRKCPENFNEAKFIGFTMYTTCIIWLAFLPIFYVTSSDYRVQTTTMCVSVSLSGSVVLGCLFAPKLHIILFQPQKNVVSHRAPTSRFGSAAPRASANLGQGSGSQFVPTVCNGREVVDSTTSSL
Chain of mGlu2 (P31421 19-872): as above

For the molecule `Cn1c(=O)c2ccc(-c3cccnc3)cc2n2nc(-c3ccc(F)cc3)cc12` [7ab], the DMPK properties entry in “tier 1 DMPK panel” is listed as “similarly poor DMPK properties”.
Consider `Cn1c(=O)c2ccc(-c3cncnc3)cc2n2nc(-c3ccccc3)cc12` [10b, 4-methyl-2-phenyl-8-(pyrimidin-5-yl)pyrazolo[1,5-a]quinazolin-5(4H)-one], for which the “increase in potency at mGlu2 compared to 7d” value on rat mGlu2 was around 3.5 fold. On rat mGlu2 (setting [3]), the “mechanism of action at mGlu2 (progressive fold-shift of glutamate response)” value was “acting as a NAM”. Moreover, the “increase in potency at mGlu3 compared to 7d” value at rat mGlu3 is listed as “over 2 fold”. The “mechanism of action at mGlu3 (progressive fold-shift of glutamate response)” value on rat mGlu3 (setting [3]) was “acting as a NAM”. The “effect on glutamate response at mGlu2” value at mGlu2 is on record as “completely blocked the glutamate response”. The “effect on glutamate response at mGlu3” value on mGlu3 is “completely blocked the glutamate response”. In the data set on the other mGlus, the “effect on responses of the other mGlus to glutamate” value was “did not alter the responses”. Also, the “predicted clearance CLhep, rat” value in data set [1] is 54.7 mL/min/kg. The “predicted clearance CLhep, human” value in data set [2] was 18.7 mL/min/kg.

These data come from PMC4075068 (Bioorganic & medicinal chemistry letters, 2014).
